Measurements from PubChem BioAssay AID588730 (Vanderbilt Specialized Chemistry Center, 2011).
Activity calls are given as the source filed them.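 How the source made its calls: active means fold shift at most 0.5 or above 2, or agonist peak response under 75 or over 125 percent; inactive means the rest.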

Molecular target: Metabotropic glutamate receptor 6 (Homo sapiens) (UniProt O15303)
Assay: Fold shift in glutamate response at human mGluR6, Tl+ flux in HEK/GIRK cells, selectivity profiling for mGluR5 PAMs (AID 588730)
Settings: HEK/GIRK hmGluR6, thallium flux, glutamate CRC fold shift, at 10 µM; for Emax: measured here: glutamate max response with compound
How it was run: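 Test system – human mGlu6 in HEK/GIRK cells · Reagent – glutamate as agonist, 11-point concentration-response curve in thallium buffer · Technique – thallium flux fluorescence with FluoZin2 dye loading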

Sequence of Metabotropic glutamate receptor 6 (Homo sapiens) (O15303 whole entry, looked up): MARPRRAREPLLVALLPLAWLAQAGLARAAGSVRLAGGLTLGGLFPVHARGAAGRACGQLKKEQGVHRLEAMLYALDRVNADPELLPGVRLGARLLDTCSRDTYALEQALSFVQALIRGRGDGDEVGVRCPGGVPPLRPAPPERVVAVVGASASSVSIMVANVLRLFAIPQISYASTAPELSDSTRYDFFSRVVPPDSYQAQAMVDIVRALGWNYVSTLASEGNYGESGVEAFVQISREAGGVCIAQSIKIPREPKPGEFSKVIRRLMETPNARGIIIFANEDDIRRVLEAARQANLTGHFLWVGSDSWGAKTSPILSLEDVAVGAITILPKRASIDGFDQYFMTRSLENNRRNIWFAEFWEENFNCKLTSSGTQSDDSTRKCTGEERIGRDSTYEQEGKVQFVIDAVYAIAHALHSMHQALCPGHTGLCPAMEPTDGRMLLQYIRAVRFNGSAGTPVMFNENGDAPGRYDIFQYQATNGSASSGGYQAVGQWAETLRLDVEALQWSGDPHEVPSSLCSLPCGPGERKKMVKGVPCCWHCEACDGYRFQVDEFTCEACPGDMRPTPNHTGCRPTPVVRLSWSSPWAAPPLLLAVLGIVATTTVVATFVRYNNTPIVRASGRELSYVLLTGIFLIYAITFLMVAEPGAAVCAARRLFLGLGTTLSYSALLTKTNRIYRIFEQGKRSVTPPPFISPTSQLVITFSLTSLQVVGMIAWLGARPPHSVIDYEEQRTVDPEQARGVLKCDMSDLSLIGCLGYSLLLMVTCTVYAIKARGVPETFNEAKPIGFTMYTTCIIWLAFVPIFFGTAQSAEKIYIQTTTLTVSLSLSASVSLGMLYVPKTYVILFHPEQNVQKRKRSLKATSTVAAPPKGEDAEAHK

Structure (SMILES) | fold shift | Emax
C[C@@H](NC(=O)c1ccc(C#Cc2cccc(F)c2)cn1)C(C)(C)O | 1.04 (inactive) | 93%
CC1(NC(=O)c2ccc(C#Cc3cccc(F)c3)cn2)COC1 | 0.98 (inactive) | 90%
